The text below walks through data of ChEMBL document CHEMBL1124339, “Conformationally restricted analogues of atriopeptin(103-125)amide” (J Med Chem, 1989).

Positions of bridges follow the written chain, without caps; N, C: chain ends. Non-standard residues stand in square brackets, D forms with d. Residues, ends and D or L forms follow the SMILES beside them. *: point of attachment. hCys = N[C@@H](CCS)C(=O)O; Acm = CC(=O)NC*

The test system of the first experiment is Atrial natriuretic peptide receptor 3 (Oryctolagus cuniculus). The experiment in a line: Relative binding potency towards non-vasorelaxant binding site compared to AP(103-126).
As for `CC[C@H](C)[C@@H]1NC(=O)[C@H](CCCN=C(N)N)NC(=O)[C@H](CC(=O)O)NC(=O)[C@H]([C@@H](C)CC)NC(=O)[C@H](CCCN=C(N)N)NC(=O)[C@@H](CCSCNC(C)=O)NC(=O)CNC(=O)[C@H](Cc2ccccc2)NC(=O)[C@@H](NC(=O)[C@H](CO)NC(=O)[C@@H](N)CO)CSSC[C@@H](C(=O)N[C@@H](CC(N)=O)C(=O)N[C@@H](CO)C(=O)N[C@@H](Cc2ccccc2)C(=O)N[C@@H](CCCN=C(N)N)C(N)=O)NC(=O)CNC(=O)[C@H](CC(C)C)NC(=O)CNC(=O)[C@@H](CCSCNC(C)=O)NC(=O)[C@H](CCC(N)=O)NC(=O)[C@H](C)NC(=O)CNC1=O`, the Relative potency was 0.84.

For another experiment, the species on record is Oryctolagus cuniculus. The experiment in a line: Relative binding potency towards vasorelaxant binding site compared to AP(103-126). In outline:
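Varied unlabeled peptide concentrations; started by adding membranes; 30 min at 25 °C. Filtration with ice-cold buffer, then gamma counting. Nonspecific binding measured with 10^-6 M unlabeled reference peptide. Specific binding fitted by nonlinear least squares.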
With `CC[C@H](C)[C@@H]1NC(=O)[C@H](CCCN=C(N)N)NC(=O)[C@H](CC(=O)O)NC(=O)[C@H]([C@@H](C)CC)NC(=O)[C@H](CCCN=C(N)N)NC(=O)[C@@H](CCSCNC(C)=O)NC(=O)CNC(=O)[C@H](Cc2ccccc2)NC(=O)[C@@H](NC(=O)[C@H](CO)NC(=O)[C@@H](N)CO)CSSC[C@@H](C(=O)N[C@@H](CC(N)=O)C(=O)N[C@@H](CO)C(=O)N[C@@H](Cc2ccccc2)C(=O)N[C@@H](CCCN=C(N)N)C(N)=O)NC(=O)CNC(=O)[C@H](CC(C)C)NC(=O)CNC(=O)[C@@H](CCSCNC(C)=O)NC(=O)[C@H](CCC(N)=O)NC(=O)[C@H](C)NC(=O)CNC1=O`, the Relative potency turned out to be 0.84.

Tested on in the next experiment: not listed separately
As to the kind of experiment: Vasorelaxant activity in norepinephrine-contracted rabbit aortic rings, compared to AP(103-126). Format: functional, Oryctolagus cuniculus, Aorta.
Turning to `CC[C@H](C)[C@@H]1NC(=O)[C@H](CCCN=C(N)N)NC(=O)[C@H](CC(=O)O)NC(=O)[C@H]([C@@H](C)CC)NC(=O)[C@H](CCCN=C(N)N)NC(=O)[C@@H]2CCSSC[C@H](NC(=O)[C@H](CCC(N)=O)NC(=O)[C@H](C)NC(=O)CNC1=O)C(=O)NCC(=O)N[C@@H](CC(C)C)C(=O)NCC(=O)N[C@H](C(=O)N[C@@H](CC(N)=O)C(=O)N[C@@H](CO)C(=O)N[C@@H](Cc1ccccc1)C(=O)N[C@@H](CCCN=C(N)N)C(N)=O)CSSC[C@H](NC(=O)[C@H](CO)NC(=O)[C@@H](N)CO)C(=O)N[C@@H](Cc1ccccc1)C(=O)NCC(=O)N2` (H-SSCFG[hCys]RIDRIGAQCGLGCNSFR-NH2; disulfide 3-19, 6-15), the Relative potency is 0.049.
`CC[C@H](C)[C@@H]1NC(=O)[C@H](CCCN=C(N)N)NC(=O)[C@H](CC(=O)O)NC(=O)[C@H]([C@@H](C)CC)NC(=O)[C@H](CCCN=C(N)N)NC(=O)[C@H](CSCNC(C)=O)NC(=O)CNC(=O)[C@H](Cc2ccccc2)NC(=O)[C@@H](NC(=O)[C@H](CO)NC(=O)[C@@H](N)CO)CSSC[C@@H](C(=O)N[C@@H](CC(N)=O)C(=O)N[C@@H](CO)C(=O)N[C@@H](Cc2ccccc2)C(=O)N[C@@H](CCCN=C(N)N)C(N)=O)NC(=O)CNC(=O)[C@H](CC(C)C)NC(=O)CNC(=O)[C@H](CSCNC(C)=O)NC(=O)[C@H](CCC(N)=O)NC(=O)[C@H](C)NC(=O)CNC1=O` displayed a Relative potency of 0.43.
Compound `CC[C@H](C)[C@H](NC(=O)[C@H](CC/N=C(/N)NO)NC(=O)[C@H](CC(=O)O)NC(=O)[C@@H](NC(=O)[C@H](CCN=C(N)N)NC(=O)[C@H](CSCNC(C)=O)NC(=O)CNC(=O)[C@H](Cc1ccccc1)NC(=O)[C@H](CSCNC(C)=O)NC(=O)[C@H](CO)NC(=O)[C@@H](N)CO)[C@@H](C)CC)C(=O)NCC(=O)N[C@@H](C)C(=O)N[C@@H](CCC(N)=O)C(=O)C1SSC[C@@H](C(=O)N[C@@H](CC(N)=O)C(=O)CN[C@@H](CO)C(=O)N[C@@H](Cc2ccccc2)C(=O)N[C@@H](CCCN=C(N)N)C(N)=O)NC(=O)CNC(=O)[C@H](CC(C)C)NC(=O)CNC(=O)[C@H]1N` (stereo in doubt; 9b) registered a Relative potency of 0.013.
`CC[C@H](C)[C@@H]1NC(=O)[C@H](CCCN=C(N)N)NC(=O)[C@H](CC(=O)O)NC(=O)[C@H]([C@@H](C)CC)NC(=O)[C@H](CCCN=C(N)N)NC(=O)[C@H](CSCNC(C)=O)NC(=O)CNC(=O)[C@H](Cc2ccccc2)NC(=O)[C@@H](NC(=O)[C@H](CO)NC(=O)[C@@H](N)CO)CSSC[C@@H](C(=O)N[C@@H](CC(N)=O)C(=O)N[C@@H](CO)C(=O)N[C@@H](Cc2ccccc2)C(=O)N[C@@H](CCCN=C(N)N)C(N)=O)NC(=O)CNC(=O)[C@H](CC(C)C)NC(=O)CNC(=O)[C@H](CO)NC(=O)[C@H](CCC(N)=O)NC(=O)[C@H](C)NC(=O)CNC1=O` came in with a Relative potency of 1.03.
On the same count and under the same terms, the result for `CC[C@H](C)[C@@H]1NC(=O)[C@H](CCCN=C(N)N)NC(=O)[C@H](CC(=O)O)NC(=O)[C@H]([C@@H](C)CC)NC(=O)[C@H](CCCN=C(N)N)NC(=O)[C@H](CSCNC(C)=O)NC(=O)CNC(=O)[C@H](Cc2ccccc2)NC(=O)[C@@H](NC(=O)[C@H](CO)NC(=O)[C@@H](N)CO)CSSC[C@@H](C(=O)NCC(=O)N[C@@H](CC(C)C)C(=O)NCC(=O)N[C@@H](CSCNC(C)=O)C(=O)N[C@@H](CC(N)=O)C(=O)N[C@@H](CO)C(=O)N[C@@H](Cc2ccccc2)C(=O)N[C@@H](CCCN=C(N)N)C(N)=O)NC(=O)[C@H](CCC(N)=O)NC(=O)[C@H](C)NC(=O)CNC1=O` reads 0.042.
As to `CC[C@H](C)[C@@H]1NC(=O)[C@H](CCCN=C(N)N)NC(=O)[C@H](CC(=O)O)NC(=O)[C@H]([C@@H](C)CC)NC(=O)[C@H](CCCN=C(N)N)NC(=O)CNC(=O)CNC(=O)[C@H](Cc2ccccc2)NC(=O)[C@@H](NC(=O)[C@H](CO)NC(=O)[C@@H](N)CO)CSSC[C@@H](C(=O)N[C@@H](CC(N)=O)C(=O)N[C@@H](CO)C(=O)N[C@@H](Cc2ccccc2)C(=O)N[C@@H](CCCN=C(N)N)C(N)=O)NC(=O)CNC(=O)[C@H](CC(C)C)NC(=O)CNC(=O)[C@H](CSCNC(C)=O)NC(=O)[C@H](CCC(N)=O)NC(=O)[C@H](C)NC(=O)CNC1=O`, the Relative potency is recorded as 0.21.
The same measure, in the same setting: the result for `CC[C@H](C)[C@@H]1NC(=O)[C@H](CCCN=C(N)N)NC(=O)[C@H](CC(=O)O)NC(=O)[C@H]([C@@H](C)CC)NC(=O)[C@H](CCCN=C(N)N)NC(=O)[C@@H](CSCNC(C)=O)NC(=O)CNC(=O)[C@H](Cc2ccccc2)NC(=O)[C@@H](NC(=O)[C@H](CO)NC(=O)[C@@H](N)CO)CSSC[C@@H](C(=O)N[C@@H](CC(N)=O)C(=O)N[C@@H](CO)C(=O)N[C@@H](Cc2ccccc2)C(=O)N[C@@H](CCCN=C(N)N)C(N)=O)NC(=O)CNC(=O)[C@H](CC(C)C)NC(=O)CNC(=O)[C@@H](CSCNC(C)=O)NC(=O)[C@H](CCC(N)=O)NC(=O)[C@H](C)NC(=O)CNC1=O` reads 0.044.
In the case of `CC[C@H](C)[C@@H]1NC(=O)[C@H](CCCN=C(N)N)NC(=O)[C@H](CC(=O)O)NC(=O)[C@H]([C@@H](C)CC)NC(=O)[C@H](CCCN=C(N)N)NC(=O)CNC(=O)CNC(=O)[C@H](Cc2ccccc2)NC(=O)[C@@H](NC(=O)[C@H](CO)NC(=O)[C@@H](N)CO)CSSC[C@@H](C(=O)N[C@@H](CC(N)=O)C(=O)N[C@@H](CO)C(=O)N[C@@H](Cc2ccccc2)C(=O)N[C@@H](CCCN=C(N)N)C(N)=O)NC(=O)CNC(=O)[C@H](CC(C)C)NC(=O)CNC(=O)[C@H](CO)NC(=O)[C@H](CCC(N)=O)NC(=O)[C@H](C)NC(=O)CNC1=O`, the Relative potency is 1.7.
The same measure, in the same setting: the result for `CC[C@H](C)[C@@H]1NC(=O)[C@H](CCCN=C(N)N)NC(=O)[C@H](CC(=O)O)NC(=O)[C@H]([C@@H](C)CC)NC(=O)[C@H](CCCN=C(N)N)NC(=O)[C@H]2CSSC[C@@H](NC(=O)[C@H](CCC(N)=O)NC(=O)[C@H](C)NC(=O)CNC1=O)C(=O)NCC(=O)N[C@@H](CC(C)C)C(=O)NCC(=O)N[C@H](C(=O)N[C@@H](CC(N)=O)C(=O)N[C@@H](CO)C(=O)N[C@@H](Cc1ccccc1)C(=O)N[C@@H](CCCN=C(N)N)C(N)=O)CSSC[C@H](NC(=O)[C@H](CO)NC(=O)[C@@H](N)CO)C(=O)N[C@@H](Cc1ccccc1)C(=O)NCC(=O)N2` reads 0.0073; that for `CC[C@H](C)[C@H](NC(=O)[C@H](CC/N=C(/N)NO)NC(=O)[C@H](CC(=O)O)NC(=O)[C@@H](NC(=O)[C@H](CCN=C(N)N)NC(=O)[C@H](CSCNC(C)=O)NC(=O)CNC(=O)[C@H](Cc1ccccc1)NC(=O)[C@H](CSCNC(C)=O)NC(=O)[C@H](CO)NC(=O)[C@@H](N)CO)[C@@H](C)CC)C(=O)NCC(=O)N[C@@H](C)C(=O)N[C@@H](CCC(N)=O)C(=O)C1SSC[C@@H](C(=O)N[C@@H](CC(N)=O)C(=O)CN[C@@H](CO)C(=O)N[C@@H](Cc2ccccc2)C(=O)N[C@@H](CCCN=C(N)N)C(N)=O)NC(=O)CNC(=O)[C@H](CC(C)C)NC(=O)CNC(=O)[C@H]1N` (stereo in doubt; 9a), 0.028.
Still for that read-out and setting: as for `CC[C@H](C)[C@@H]1NC(=O)[C@H](CCCN=C(N)N)NC(=O)[C@H](CC(=O)O)NC(=O)[C@H]([C@@H](C)CC)NC(=O)[C@H](CCCN=C(N)N)NC(=O)[C@H](CCSCNC(C)=O)NC(=O)CNC(=O)[C@H](Cc2ccccc2)NC(=O)[C@@H](NC(=O)[C@H](CO)NC(=O)[C@@H](N)CO)CSSC[C@@H](C(=O)N[C@@H](CC(N)=O)C(=O)N[C@@H](CO)C(=O)N[C@@H](Cc2ccccc2)C(=O)N[C@@H](CCCN=C(N)N)C(N)=O)NC(=O)CNC(=O)[C@H](CC(C)C)NC(=O)CNC(=O)[C@H](CCSCNC(C)=O)NC(=O)[C@H](CCC(N)=O)NC(=O)[C@H](C)NC(=O)CNC1=O`, the figure is 0.068; as for `CC[C@H](C)[C@@H]1NC(=O)[C@H](CCCN=C(N)N)NC(=O)[C@H](CC(=O)O)NC(=O)[C@H]([C@@H](C)CC)NC(=O)[C@H](CCCN=C(N)N)NC(=O)[C@H](CCSCNC(C)=O)NC(=O)CNC(=O)[C@H](Cc2ccccc2)NC(=O)[C@@H](NC(=O)[C@H](CO)NC(=O)[C@@H](N)CO)CSSC[C@@H](C(=O)N[C@@H](CC(N)=O)C(=O)N[C@@H](CO)C(=O)N[C@@H](Cc2ccccc2)C(=O)N[C@@H](CCCN=C(N)N)C(N)=O)NC(=O)CNC(=O)[C@H](CC(C)C)NC(=O)CNC(=O)[C@H](CSCNC(C)=O)NC(=O)[C@H](CCC(N)=O)NC(=O)[C@H](C)NC(=O)CNC1=O`, 0.24.
Same read-out and setting: as for `CC[C@H](C)[C@@H]1NC(=O)[C@H](CCCN=C(N)N)NC(=O)[C@H](CC(=O)O)NC(=O)[C@H]([C@@H](C)CC)NC(=O)[C@H](CCCN=C(N)N)NC(=O)[C@@H](NC(=O)CNC(=O)[C@H](Cc2ccccc2)NC(=O)[C@H](CSCNC(C)=O)NC(=O)[C@H](CO)NC(=O)[C@@H](N)CO)CSSC[C@@H](C(=O)N[C@@H](CC(N)=O)C(=O)N[C@@H](CO)C(=O)N[C@@H](Cc2ccccc2)C(=O)N[C@@H](CCCN=C(N)N)C(N)=O)NC(=O)CNC(=O)[C@H](CC(C)C)NC(=O)CNC(=O)[C@H](CSCNC(C)=O)NC(=O)[C@H](CCC(N)=O)NC(=O)[C@H](C)NC(=O)CNC1=O` (H-SSC(Acm)FGCRIDRIGAQC(Acm)GLGCNSFR-NH2; disulfide 6-19), the figure is 0.0022.
